According to ChEMBL document CHEMBL4765405, “Design, synthesis and biological activities of novel pleuromutilin derivatives with a substituted triazole moiety as potent antibacterial agents” (Eur J Med Chem, 2020):
Converted amounts (≈) assume the structure as drawn.

How the values were obtained:
Type in all cases: functional
Staphylococcus aureus [1] = test: Antibacterial activity against Staphylococcus aureus 144 after 24 hrs by CLSI based broth micro dilution method
Outline: (§1)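 Broth microdilution run per CLSI. MRSA ATCC 43300 served as the QC strain, with the CLSI QC range as reference. S. aureus AD3 and 144 are clinical isolates from Guangdong Province. Pleuromutilin and tiamulin were run as reference drugs.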

Staphylococcus aureus [2] = test: Antibacterial activity against methicillin-resistant Staphylococcus aureus ATCC 43300 after 24 hrs by CLSI based broth micro dilution method; outline: as §1
Escherichia coli [3] = test: Antibacterial activity against Escherichia coli ATCC 25922 after 24 hrs by CLSI based broth micro dilution method
Outline: (§2)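 CLSI broth microdilution MIC against S. aureus ATCC 43300 (MRSA), ATCC 29213, clinical isolates AD3 and 144 (Guangdong Province), and E. coli ATCC 25922; ATCC 43300 served as QC strain, with the CLSI quality control range as reference.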

Staphylococcus aureus [4] = test: Bactericidal activity against Staphylococcus aureus ATCC 29213 preincubated 16 to 20 hrs followed by subculturing and measured after over night
Outline: (§3)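 MBC by CLSI broth microdilution on the same strain panel: S. aureus ATCC 43300, ATCC 29213, clinical isolates AD3 and 144, E. coli ATCC 25922; ATCC 43300 served as QC strain.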

Staphylococcus aureus [5] = test: Bactericidal activity against methicillin-resistant Staphylococcus aureus ATCC 43300 preincubated 16 to 20 hrs followed by subculturing and measured after over night
Outline: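 MBC determined by the CLSI broth microdilution method against MRSA ATCC 43300, with ATCC 43300 also serving as the QC strain. Pleuromutilin and tiamulin were reference drugs.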

Staphylococcus aureus [6] = test: Bactericidal activity against Staphylococcus aureus 144 preincubated 16 to 20 hrs followed by subculturing and measured after over night; outline: as §3
Escherichia coli [7] = test: Bactericidal activity against Escherichia coli ATCC 25922 preincubated 16 to 20 hrs followed by subculturing and measured after over night; outline: as §3
Staphylococcus aureus [8] = test: Antibacterial activity against Staphylococcus aureus ATCC 29213 after 24 hrs by CLSI based broth micro dilution method; outline: as §1
Staphylococcus aureus [9] = test: Bactericidal activity against Staphylococcus aureus AD3 preincubated 16 to 20 hrs followed by subculturing and measured after over night; outline: as §3
Staphylococcus aureus [10] = test: Antibacterial activity against Staphylococcus aureus AD3 after 24 hrs by CLSI based broth micro dilution method; outline: as §2
[11] = Ratio of MBC for bactericidal activity against methicillin-resistant Staphylococcus aureus ATCC 43300 to MIC for antibacterial activity against methicillin-resistant Staphylococcus aureus ATCC 4330

SMILES | MIC (Staphylococcus aureus [1]) | MIC (Staphylococcus aureus [2]) | MIC (Escherichia coli [3]) | MBC (Staphylococcus aureus [4]) | MBC (Staphylococcus aureus [5]) | MBC (Staphylococcus aureus [6]) | MBC (Escherichia coli [7]) | MIC (Staphylococcus aureus [8]) | MBC (Staphylococcus aureus [9]) | MIC (Staphylococcus aureus [10]) | Ratio [11]
C=C[C@]1(C)C[C@@H](OC(=O)CSc2ccccc2NC(=O)Cn2cc(CN3CCN(C)CC3)nn2)[C@]2(C)[C@H](C)CC[C@]3(CCC(=O)[C@H]32)[C@@H](C)[C@@H]1O | 0.5 µg/mL (≈ 0.707 µM) | 0.25 µg/mL (≈ 0.354 µM) | > 32 µg/mL | 0.5 µg/mL (≈ 0.707 µM) | 0.5 µg/mL (≈ 0.707 µM) | 2 µg/mL (≈ 2.83 µM) | > 32 µg/mL | 0.25 µg/mL (≈ 0.354 µM) | 1 µg/mL (≈ 1.41 µM) | 0.5 µg/mL (≈ 0.707 µM) | 1
C=C[C@]1(C)C[C@@H](OC(=O)CSc2ccccc2NC(=O)Cn2cc(CN3CCOCC3)nn2)[C@]2(C)[C@H](C)CC[C@]3(CCC(=O)[C@H]32)[C@@H](C)[C@@H]1O | 1 µg/mL (≈ 1.44 µM) | 0.5 µg/mL (≈ 0.721 µM) | > 32 µg/mL | 0.5 µg/mL (≈ 0.721 µM) | 1 µg/mL (≈ 1.44 µM) | 1 µg/mL (≈ 1.44 µM) | > 32 µg/mL | 0.5 µg/mL (≈ 0.721 µM) | 2 µg/mL (≈ 2.88 µM) | 1 µg/mL (≈ 1.44 µM) | 1
C=C[C@]1(C)C[C@@H](OC(=O)CSc2ccccc2NC(=O)Cn2cc(CN3CCN(c4ccc(O)cc4)CC3)nn2)[C@]2(C)[C@H](C)CC[C@]3(CCC(=O)[C@H]32)[C@@H](C)[C@@H]1O | 2 µg/mL (≈ 2.55 µM) | 2 µg/mL (≈ 2.55 µM) | > 32 µg/mL | 4 µg/mL (≈ 5.1 µM) | 4 µg/mL (≈ 5.1 µM) | 8 µg/mL (≈ 10.2 µM) | > 32 µg/mL | 2 µg/mL (≈ 2.55 µM) | 4 µg/mL (≈ 5.1 µM) | 2 µg/mL (≈ 2.55 µM) | 1
C=C[C@]1(C)C[C@@H](OC(=O)CSc2ccccc2NC(=O)Cn2cc(CN3CCCC3)nn2)[C@]2(C)[C@H](C)CC[C@]3(CCC(=O)[C@H]32)[C@@H](C)[C@@H]1O | 0.25 µg/mL (≈ 0.369 µM) | 0.25 µg/mL (≈ 0.369 µM) | > 32 µg/mL | 4 µg/mL (≈ 5.9 µM) | 0.5 µg/mL (≈ 0.738 µM) | 0.5 µg/mL (≈ 0.738 µM) | > 32 µg/mL | 0.25 µg/mL (≈ 0.369 µM) | 0.5 µg/mL (≈ 0.738 µM) | 0.25 µg/mL (≈ 0.369 µM) | 1
C=C[C@]1(C)C[C@@H](OC(=O)CSc2ccccc2NC(=O)Cn2cc(CN3CCC(O)CC3)nn2)[C@]2(C)[C@H](C)CC[C@]3(CCC(=O)[C@H]32)[C@@H](C)[C@@H]1O | 1 µg/mL (≈ 1.41 µM) | 1 µg/mL (≈ 1.41 µM) | > 32 µg/mL | 1 µg/mL (≈ 1.41 µM) | 2 µg/mL (≈ 2.83 µM) | 2 µg/mL (≈ 2.83 µM) | > 32 µg/mL | 1 µg/mL (≈ 1.41 µM) | 1 µg/mL (≈ 1.41 µM) | 1 µg/mL (≈ 1.41 µM) | 1
C=C[C@]1(C)C[C@@H](OC(=O)CSc2ccccc2NC(=O)Cn2cc(CN3CCCC(CO)C3)nn2)[C@]2(C)[C@H](C)CC[C@]3(CCC(=O)[C@H]32)[C@@H](C)[C@@H]1O (stereo partly specified) | 0.5 µg/mL (≈ 0.693 µM) | 0.5 µg/mL (≈ 0.693 µM) | > 32 µg/mL | 0.5 µg/mL (≈ 0.693 µM) | 0.5 µg/mL (≈ 0.693 µM) | 0.5 µg/mL (≈ 0.693 µM) | > 32 µg/mL | 0.5 µg/mL (≈ 0.693 µM) | 1 µg/mL (≈ 1.39 µM) | 0.5 µg/mL (≈ 0.693 µM) | 1
C=C[C@]1(C)C[C@@H](OC(=O)CSc2ccccc2NC(=O)Cn2cc(CN3CCN(c4cccc(Cl)c4)CC3)nn2)[C@]2(C)[C@H](C)CC[C@]3(CCC(=O)[C@H]32)[C@@H](C)[C@@H]1O | 2 µg/mL (≈ 2.49 µM) | 2 µg/mL (≈ 2.49 µM) | > 32 µg/mL | 1 µg/mL (≈ 1.24 µM) | 4 µg/mL (≈ 4.98 µM) | 4 µg/mL (≈ 4.98 µM) | > 32 µg/mL | 1 µg/mL (≈ 1.24 µM) | 2 µg/mL (≈ 2.49 µM) | 2 µg/mL (≈ 2.49 µM) | 1
C=C[C@]1(C)C[C@@H](OC(=O)CSc2ccccc2NC(=O)Cn2cc(CN3CCN(c4ccc(F)cc4)CC3)nn2)[C@]2(C)[C@H](C)CC[C@]3(CCC(=O)[C@H]32)[C@@H](C)[C@@H]1O | 1 µg/mL (≈ 1.27 µM) | 1 µg/mL (≈ 1.27 µM) | > 32 µg/mL | 0.5 µg/mL (≈ 0.635 µM) | 1 µg/mL (≈ 1.27 µM) | 2 µg/mL (≈ 2.54 µM) | > 32 µg/mL | 0.5 µg/mL (≈ 0.635 µM) | 1 µg/mL (≈ 1.27 µM) | 0.5 µg/mL (≈ 0.635 µM) | 1
C=C[C@]1(C)C[C@@H](OC(=O)CSc2ccccc2NC(=O)Cn2cc(CN3CCN(c4ccccc4O)CC3)nn2)[C@]2(C)[C@H](C)CC[C@]3(CCC(=O)[C@H]32)[C@@H](C)[C@@H]1O | 1 µg/mL (≈ 1.27 µM) | 0.5 µg/mL (≈ 0.637 µM) | > 32 µg/mL | 1 µg/mL (≈ 1.27 µM) | 1 µg/mL (≈ 1.27 µM) | 2 µg/mL (≈ 2.55 µM) | > 32 µg/mL | 1 µg/mL (≈ 1.27 µM) | 2 µg/mL (≈ 2.55 µM) | 1 µg/mL (≈ 1.27 µM) | 1
C=C[C@]1(C)C[C@@H](OC(=O)CSc2ccccc2NC(=O)Cn2cc(CN3CCN(c4ccccc4[N+](=O)[O-])CC3)nn2)[C@]2(C)[C@H](C)CC[C@]3(CCC(=O)[C@H]32)[C@@H](C)[C@@H]1O | 0.5 µg/mL (≈ 0.614 µM) | 0.5 µg/mL (≈ 0.614 µM) | > 32 µg/mL | 0.25 µg/mL (≈ 0.307 µM) | 1 µg/mL (≈ 1.23 µM) | 2 µg/mL (≈ 2.46 µM) | > 32 µg/mL | 0.25 µg/mL (≈ 0.307 µM) | 1 µg/mL (≈ 1.23 µM) | 0.5 µg/mL (≈ 0.614 µM) | 1
C=C[C@]1(C)C[C@@H](OC(=O)CSc2ccccc2NC(=O)Cn2cc(CN3CCN(c4ccc(Cl)cc4)CC3)nn2)[C@]2(C)[C@H](C)CC[C@]3(CCC(=O)[C@H]32)[C@@H](C)[C@@H]1O | 2 µg/mL (≈ 2.49 µM) | 0.5 µg/mL (≈ 0.622 µM) | > 32 µg/mL | 4 µg/mL (≈ 4.98 µM) | 1 µg/mL (≈ 1.24 µM) | 2 µg/mL (≈ 2.49 µM) | > 32 µg/mL | 1 µg/mL (≈ 1.24 µM) | 4 µg/mL (≈ 4.98 µM) | 2 µg/mL (≈ 2.49 µM) | 1
C=C[C@]1(C)C[C@@H](OC(=O)CSc2ccccc2NC(=O)Cn2cc(CN3CCN(c4ccccc4C)CC3)nn2)[C@]2(C)[C@H](C)CC[C@]3(CCC(=O)[C@H]32)[C@@H](C)[C@@H]1O | 1 µg/mL (≈ 1.28 µM) | 1 µg/mL (≈ 1.28 µM) | > 32 µg/mL | 2 µg/mL (≈ 2.55 µM) | 1 µg/mL (≈ 1.28 µM) | 4 µg/mL (≈ 5.11 µM) | > 32 µg/mL | 1 µg/mL (≈ 1.28 µM) | 4 µg/mL (≈ 5.11 µM) | 2 µg/mL (≈ 2.55 µM) | 1
C=C[C@]1(C)C[C@@H](OC(=O)CSc2ccccc2NC(=O)Cn2cc(CN3CCN(c4ccc(OC)cc4)CC3)nn2)[C@]2(C)[C@H](C)CC[C@]3(CCC(=O)[C@H]32)[C@@H](C)[C@@H]1O | 1 µg/mL (≈ 1.25 µM) | 1 µg/mL (≈ 1.25 µM) | > 32 µg/mL | 0.5 µg/mL (≈ 0.626 µM) | 1 µg/mL (≈ 1.25 µM) | 2 µg/mL (≈ 2.5 µM) | > 32 µg/mL | 0.5 µg/mL (≈ 0.626 µM) | 1 µg/mL (≈ 1.25 µM) | 1 µg/mL (≈ 1.25 µM) | 1
C=C[C@]1(C)C[C@@H](OC(=O)CO)[C@]2(C)[C@H](C)CC[C@]3(CCC(=O)[C@H]32)[C@@H](C)[C@@H]1O [PLEUROMULIN] | 2 µg/mL (≈ 5.28 µM) | 2 µg/mL (≈ 5.28 µM) |  | 2 µg/mL (≈ 5.28 µM) | 4 µg/mL (≈ 10.6 µM) | 4 µg/mL (≈ 10.6 µM) |  | 1 µg/mL (≈ 2.64 µM) | 4 µg/mL (≈ 10.6 µM) | 2 µg/mL (≈ 5.28 µM) | 
